The subject of one data set is A549 cells. Put plainly: In-vitro cytotoxicity, crystal violet dye assay. The data set is classed as cell-based, human.
Data set [1] in a line: Plasma pharmacokinetics after i.v. administration. The conditions noted are these: DIM-P, 5.0 mg/kg equivalent of DIM-P. The data set is classed as in vivo, BALB/c mice. An outline of the steps:
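BALB/c mice, randomized (n = 6 per group) and fasted overnight, received a single i.v. dose (DIM-P equivalent 5.0 mg/kg). Plasma was deproteinized with acetonitrile and spun 15 min at 10,000 g. Analysis was C18 HPLC with acetonitrile:water 90:10 at 1.0 mL/min, UV 242 nm. Parameters were derived non-compartmentally.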

On to `c1ccc(-c2ccc(C(c3c[nH]c4ccccc34)c3c[nH]c4ccccc34)cc2)cc1` [DIM-P, DIM-C-pPhC6H5], for which the IC50 (commonly the concentration at which inhibition is half-maximal) in the data set on A549 cells (A549 cells, 72 h) is 6.8 ± 0.7 µM. Besides, in data set [1], the Cl stood at 0.629 ± 0.173 mL/min/kg; the Cmax (usually the highest concentration seen after dosing) was 216.25 ± 23.59 µg/mL; the K10-HL is 2.98 ± 0.65 hr^−1; the MRT (usually a mean duration of stay, worked out from the concentration-time curve) amounted to 2.79 ± 1.02 h. For the same molecule, the Vss (usually a proportionality between amount in the body and measured concentration, not a real space) in data set [1] worked out at 0.18598 ± 0.02989 L/kg. Moreover, the “AUC0–24” value in data set [1] (non-compartment analysis) worked out at 124.22 ± 13.65 µg·h/mL.

In the data set on A549 cells (Homo sapiens, A549, 72 h), `CC(=O)O[C@@]12CO[C@@H]1C[C@H](O)[C@@]1(C)C(=O)[C@H](O)C3=C(C)[C@@H](OC(=O)[C@H](O)[C@@H](NC(=O)OC(C)(C)C)c4ccccc4)C[C@@](O)([C@@H](OC(=O)c4ccccc4)[C@H]21)C3(C)C` [Doc, Docetaxel, reference compound] gave a half-maximal inhibitory concentration (IC50) of 0.02 ± 0.01 µM.

Source of the values: publication PMC5725227 (Pharmaceutical research, 2014).
